Legend:
Rattus norvegicus [1] = assay: Antiulcer activity in male Donry rat for 50% inhibition of aspirin induced gastric lesions after intraduodenal administration.; assay type: functional; settings: Stomach
Outline: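 Aspirin ulcer model. Male Donryu rats of 200–220 g were food-deprived 24 h, ten per group, pylorus-ligated, then dosed intraduodenally. Ten min later they received oral aspirin 100 mg/kg in 1% carboxymethylcellulose. At 7 h the summed lengths of glandular lesions gave the ulcer index (mm). ED50 by Litchfield–Wilcoxon.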

Rattus norvegicus [2] = assay: Antiulcer activity as dose required to inhibit 50% gastric juice secretions in male Wistar rats after intraduodenally administration.; assay type: functional; settings: intraduodenal
Rattus norvegicus [3] = assay: Inhibition of gastric antisecretory activity in the pylorus-ligated rat at a dose of 100 mg/kg administered intraduodenally; assay type: functional; settings: Stomach, route intraduodenal
Outline: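 Shay pylorus-ligated rats, fasted, six per group, ligated under ether. A single intraduodenal dose of 100 mg/kg was given in 1% carboxymethylcellulose, against a vehicle control. The stomach was removed 7 h later, juice volume measured, and free acid titrated with 0.1 N NaOH to pH 3.0 as hourly output. Results are given as percent inhibition versus control.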

Rattus norvegicus [4] = assay: Effective dose required for gastric antisecretory activity in the pylorus-ligated rat after intraduodenal administration.; assay type: functional; settings: Stomach
Outline: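 Pylorus ligated under ether in fasted rats, six per group. Test agents were given intraduodenally at several dose levels in 1% carboxymethylcellulose, with a vehicle control group. After 7 h the gastric juice volume was measured and titrated with 0.1 N NaOH to pH 3.0 for free acid, as hourly output per rat. ED50 was calculated.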

Rattus norvegicus [5] = assay: Antiulcer activity in male Wistar rats for 50% inhibition of stress induced gastric lesions after peroral administration.; assay type: functional; settings: Stomach, po
Outline: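 Stress ulcer model. Male Wistar rats of 200–220 g, ten per group, were dosed orally, then immobilized in a stress cage and immersed in a water bath. The stomach was removed 7 h later and summed lesion lengths gave the ulcer index (mm). ED50 by Litchfield–Wilcoxon.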

Rattus norvegicus [6] = assay: Percent inhibition of gastric antisecretory activity in the pylorus-ligated rat at a dose of 100 mg/kg administered intraduodenally; assay type: functional; settings: Stomach, route intraduodenal
Outline: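 Fasted rats in groups of six, pylorus ligated under ether anaesthesia (Shay method); compound in 1% carboxymethylcellulose, or vehicle alone, given intraduodenally at 100 mg/kg. Stomach removed 7 h after abdominal closure. Gastric juice volume measured, and free acid titrated with 0.1 N NaOH to pH 3.0. Hourly free-acid output per rat expressed as percent inhibition versus vehicle controls.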

Rattus norvegicus [7] = species: Rattus norvegicus; assay: animal or person; settings: Stomach, intraduodenal
Rattus norvegicus [8] = species: Rattus norvegicus; assay: animal or person; settings: Stomach, intraduodenal; remark: listed apart in the source

SMILES | inhibition in vivo at 100 mg/kg (Rattus norvegicus [3]) [%] | ED50 (Rattus norvegicus [4]) [mg/kg] | other results
Cc1cc(-c2ccccc2)nn(CCC(=N)S)c1=O | 60.2 | 66.7 | ED50 (Rattus norvegicus [1]): 73.1 mg/kg; ED50 (Rattus norvegicus [2]): 32 mg/kg; ED50 (Rattus norvegicus [5]): > 50 mg/kg
O=c1ccc(-c2ccccc2)nn1CC/C(S)=N/CO |  |  | inhibition in vivo at 100 mg/kg (Rattus norvegicus [6]): 5.1%
Cc1cc(=O)n(CCC(=N)S)nc1-c1ccccc1 | 32 | > 100 | 
Cc1ccc(=O)n(CCCCC(=N)S)n1 | 29.5 | > 100 | 
Cc1ccc(-c2ccc(=O)n(CCC(=N)S)n2)cc1 | 18.2 |  | 
CC(Cn1nc(-c2ccccc2)ccc1=O)C(=N)S (stereo not drawn) | 86.4 | 28.1 | ED50 (Rattus norvegicus [1]): 35 mg/kg; ED50 (Rattus norvegicus [2]): 18.2 mg/kg; ED50 (Rattus norvegicus [5]): 36.1 mg/kg
N=C(S)CCCCCN1N=C(c2ccccc2)CCC1=O | 48.5 | 100 | 
NC(=O)CCn1nc(-c2ccccc2)ccc1=O | -2.8 |  | 
CC/N=C(\S)CCn1nc(-c2ccccc2)ccc1=O | 50.3 | 100 | 
N=C(S)CCCCCCN1N=C(c2ccccc2)CCC1=O | 68.3 | 58.8 | ED50 (Rattus norvegicus [1]): 72.3 mg/kg; ED50 (Rattus norvegicus [2]): 24.8 mg/kg; ED50 (Rattus norvegicus [5]): 23 mg/kg
Cc1ccc(=O)n(C(C)CC(=N)S)n1 (stereo not drawn) | 32.5 | > 100 | 
CC(CN1N=C(c2ccccc2)CCC1=O)C(=N)S (stereo not drawn) | 28.2 |  | 
N=C(S)CCN1N=C(c2ccccc2)CCC1=O | 38.2 | > 100 | 
N=C(S)CCN1N=C(c2cccs2)CCC1=O | 58.5 | 77.3 | 
CC1=NN(CC(C)C(=N)S)C(=O)CC1 (stereo not drawn) | 15.6 |  | 
N=C(S)CCn1nc(-c2ccccc2)ccc1=S | 62.3 | 73.4 | 
N=C(S)CCCCN1N=C(c2ccccc2)CCC1=O | 50.2 | 100 | 
N=C(S)CCn1nc(-c2ccccc2)c2ccccc2c1=O | 73.3 | 66.5 | 
N=C(S)CCn1ncccc1=O | 28.8 | > 100 | 
CC(CC(=N)S)n1ncccc1=O (stereo not drawn) | 38.8 | > 100 | 
N=C(S)CCCCCn1nc(-c2ccccc2)ccc1=O | 91.4 | 23.3 | ED50 (Rattus norvegicus [1]): 18.2 mg/kg; ED50 (Rattus norvegicus [2]): 9.2 mg/kg; ED50 (Rattus norvegicus [5]): 10.2 mg/kg
N=C(S)CCn1nc2c(cc1=O)CCc1ccccc1-2 | 1.6 |  | 
N=C(S)CCn1nc(-c2ccccc2)ccc1=O | 53.7 | 87.3 | ED50 (Rattus norvegicus [1]): 53.5 mg/kg; ED50 (Rattus norvegicus [2]): 23.2 mg/kg; ED50 (Rattus norvegicus [5]): 34.5 mg/kg

SMILES | inhibition in vivo at 100 mg/kg (Rattus norvegicus [3]) [%] | ED50 (Rattus norvegicus [4]) [mg/kg] | other results
O=C(O)CCn1nc(-c2ccccc2)ccc1=O | 26.1 |  | 
Cc1ccc(=O)n(CCC#N)n1 | -0.2 |  | 
COc1ccc2cc(-c3ccc(=O)n(CCC(=N)S)n3)ccc2c1 | 48.9 | 100 | 
CN(C)C(=S)CCCCCn1nc(-c2ccccc2)ccc1=O | 58.2 | 100 | 
N=C(S)CCn1[nH]c(=O)ccc1=O | -13.4 |  | 
C/N=C(\S)C(C)Cn1ncccc1=O (stereo not drawn) | 50.2 | 100 | ED50 (Rattus norvegicus [1]): 68.5 mg/kg; ED50 (Rattus norvegicus [2]): 40 mg/kg; ED50 (Rattus norvegicus [5]): > 50 mg/kg
CC1=NN(C(C)CC(=N)S)C(=O)CC1 (stereo not drawn) | 17.4 |  | 
N=C(S)CCn1ncccc1=S | 50 | 100 | 
N=C(S)CCCN1N=C(c2ccccc2)CCC1=O | 50.3 | 100 | 
Cc1ccc(=O)n(CC(=N)S)n1 | 31.5 | > 100 | 
N=C(S)CCCn1nc(-c2ccccc2)ccc1=O | 75.6 | 31.9 | ED50 (Rattus norvegicus [1]): 38 mg/kg; ED50 (Rattus norvegicus [2]): 15.5 mg/kg; ED50 (Rattus norvegicus [5]): 10.5 mg/kg
Cc1ccc(=S)n(CCC(=N)S)n1 | 48.5 | 100 | 
N=C(S)Cn1nc(-c2ccccc2)ccc1=O | 5.5 |  | 
N=C(S)CCn1nc(-c2ccc(Cl)c(Cl)c2)ccc1=O | 55.8 | 78.1 | 
N=C(S)CCn1nc(-c2ccc(Cl)cc2)ccc1=O | 42.5 | > 100 | 
CNC(=O)CCn1nc(-c2ccccc2)ccc1=O | 3.5 |  | 
CC(CC(=N)S)N1N=C(c2ccccc2)CCC1=O (stereo not drawn) | 9.2 |  | 
CC(Cn1ncccc1=S)C(=N)S (stereo not drawn) | -1 |  | 
C/N=C(\S)CC(C)n1ncccc1=O (stereo not drawn) | 42.7 | > 100 | 
N=C(S)CCCCCCn1nc(-c2ccccc2)ccc1=O | 33.9 | > 100 | 
C/N=C(/S)CCCCCn1nc(-c2ccccc2)ccc1=O | 92.3 | 25.2 | ED50 (Rattus norvegicus [1]): 45.5 mg/kg; ED50 (Rattus norvegicus [2]): 15 mg/kg; ED50 (Rattus norvegicus [5]): 18.3 mg/kg
Cc1ccc(=O)n(CCCC(=N)S)n1 | 36.3 | > 100 | 
N#CCCn1nc(-c2ccccc2)ccc1=O | 10.1 |  | 

SMILES | inhibition in vivo at 100 mg/kg (Rattus norvegicus [3]) [%] | ED50 (Rattus norvegicus [4]) [mg/kg] | other results
Cc1ccc(=O)n(CCCCCCC(=N)S)n1 | 29.5 | > 100 | 
CC1=NN(CCC(=N)S)C(=O)CC1 | 34.8 | > 100 | 
N=C(S)CCN1N=C(c2ccc(Cl)c(Cl)c2)CCC1=O | 47.2 | > 100 | 
O=c1ccc(-c2ccccc2)nn1CCC(=S)N1CCCC1 | 38.2 | > 100 | 
CC(Cn1ncccc1=O)C(=N)S (stereo not drawn) | 40.3 | > 100 | 
N=C(S)CCN1N=C(c2ccc(Cl)cc2)CCC1=O | 43.1 | > 100 | 
Cc1ccc(=O)n(CCC(N)=O)n1 | -2.9 |  | 
Cc1ccc(=O)n(CCC(=N)S)n1 | 73.9 | 43.2 | ED50 (Rattus norvegicus [1]): > 100 mg/kg; ED50 (Rattus norvegicus [2]): 51.3 mg/kg; ED50 (Rattus norvegicus [5]): > 50 mg/kg
N=C(S)CCCCn1nc(-c2ccccc2)ccc1=O | 33.8 | > 100 | 
Cc1ccc(=O)n(CCCCCC(=N)S)n1 | 36.6 | > 100 | 
C/N=C(\S)CCn1ncccc1=O | 30.7 | > 100 | 
CCOC(=O)CCn1nc(-c2ccccc2)ccc1=O | 6.3 |  | 
COc1ccc(-c2ccc(=O)n(CCC(=N)S)n2)cc1 | 20.7 | > 100 | 
N=C(S)CCn1ncc2ccccc2c1=O | 58.3 | 90.1 | 
CC(CC(=N)S)n1nc(-c2ccccc2)ccc1=O (stereo not drawn) | 15.5 |  | 
Cc1ccc(=O)n(CC(C)C(=N)S)n1 (stereo not drawn) | 30.2 | > 100 | 
CN(C)C(=S)CCn1nc(-c2ccccc2)ccc1=O | 46 |  | 
N=C(S)CCn1nc(-c2cccs2)ccc1=O | 50.2 | 100 | 
O=c1cccnn1CCC(=S)N1CCCC1 | 29.7 | > 100 | 
C/N=C(\S)CCn1nc(-c2ccccc2)ccc1=O | 68.2 | 58.5 | ED50 (Rattus norvegicus [1]): 66.3 mg/kg; ED50 (Rattus norvegicus [2]): 50.1 mg/kg; ED50 (Rattus norvegicus [5]): 28.3 mg/kg
CN1[C@@H]2CC[C@H]1C[C@@H](OC(=O)C(CO)c1ccccc1)C2.O=S(=O)(O)O (stereo partly drawn) [ATROPINE SULFATE] |  |  | ED50 (Rattus norvegicus [7]): 0.9 mg/kg; ED50 (Rattus norvegicus [1]): 4.5 mg/kg; ED50 (Rattus norvegicus [8]): 1.1 mg/kg
CN/C(=N\CCSCc1nc[nH]c1C)NC#N [CIMETIDINE] |  |  | ED50 (Rattus norvegicus [8]): > 100 mg/kg; ED50 (Rattus norvegicus [5]): 43.2 mg/kg

From ChEMBL document CHEMBL1122117, “Pyridazinones. 1. Synthesis and antisecretory and antiulcer activities of thio amide derivatives” (1982)
